{"data": "Assay results gathered from unrelated publications", "target": "Phosphatidylinositol 4,5-bisphosphate 3-kinase catalytic subunit gamma isoform (PIK3CG, Homo sapiens, UniProt P48736)", "note": "Each line is one published result; the experiments were not run side by side."}
{"Compound": "CC(C)CCn1c(SCC(=O)Nc2ccccc2C(F)(F)F)nc2nccnc2c1=O", "effect on": "enzyme activity", "mode": "inhibitor", "tested at": "10 µM", "measurement": "inhibition", "value": "< 20%"}
{"Compound": "CO[C@@H](C)c1c(Nc2ccc([C@@H](N(C)C(=O)C3CCS(=O)(=O)CC3)C(F)(F)F)cc2)cnc2cc(Cl)nn12", "effect on": "cell-free assay", "technique": "competition with immobilised ligand", "tested at": "1 µM", "measurement": "remaining binding", "value": "87%"}
{"Compound": "COc1cc(-c2cc(-c3ccc(N4CCNCC4)cc3)cnc2C)cc(OC)c1OC", "effect on": "enzyme activity", "mode": "inhibitor", "tested at": "1 µM", "measurement": "inhibition", "value": "11%"}
{"Compound": "Cc1ccc(C(=O)NCc2ccsc2)cc1C#Cc1cn(C(C)C)c2ncnc(N)c12", "effect on": "enzyme activity", "mode": "inhibitor", "tested at": "1 µM", "measurement": "activity vs control", "value": "96%"}
{"Compound": "Cc1ccc(C(=O)Nc2ccc(CN3CCN(C)CC3)c(C(F)(F)F)c2)cc1C#Cc1cnc2cccnn12", "effect on": "enzyme activity", "mode": "inhibitor", "tested at": "23.5 nM", "measurement": "remaining activity", "value": "85%"}
{"Compound": "CS(=O)(=O)Nc1cc(-c2ccc3ncnc(Nc4ccc(F)c(Cl)c4)c3c2)cnc1Cl", "effect on": "enzyme activity", "mode": "inhibitor", "technique": "FRET", "tested at": "10 µM", "measurement": "inhibition", "value": "90 to 100%"}
{"Compound": "O=S(=O)(Nc1cc(Sc2ncn[nH]2)c(O)c2ccccc12)c1ccc(-c2ccccc2)cc1", "effect on": "enzyme activity", "mode": "inhibitor", "tested at": "1 µM", "measurement": "remaining activity", "value": "≥ 75%"}
{"Compound": "O=C(CSc1nc2nccnc2c(=O)n1CCc1ccccc1)Nc1ccccc1", "effect on": "enzyme activity", "mode": "inhibitor", "tested at": "10 µM", "measurement": "inhibition", "value": "< 20%"}
{"Compound": "CCc1ccccc1C(=O)Nc1n[nH]c2c(C)c(F)c(C3C(C#N)=C(C)N(C)C(C)=C3C#N)cc12", "effect on": "cell-free assay", "technique": "competition with immobilised ligand", "tested at": "1 µM", "measurement": "remaining binding", "value": "100%"}
{"Compound": "Cc1cnc(NC2CCOCC2)nc1-n1cnc(C(=O)NC(CN)c2cc(F)cc(Cl)c2)c1 (stereo not drawn)", "effect on": "enzyme activity", "mode": "inhibitor", "technique": "radiometric", "tested at": "1 µM", "measurement": "remaining activity", "value": "100%"}
{"Compound": "Cc1cc(-n2nc(Cc3cc(F)cc(C(F)(F)F)c3)nc2C)ccc1C(N)=O", "effect on": "cell-free assay", "technique": "competition with immobilised ligand", "tested at": "1 µM", "measurement": "remaining binding", "value": "79%"}
{"Compound": "Cc1ccc(NC(=O)c2ccc(C)c(C(F)(F)F)c2)cc1C#Cc1nn(C2CCC(O)CC2)c2ncnc(N)c12 (stereo not drawn)", "effect on": "enzyme activity", "mode": "inhibitor", "tested at": "10 µM", "measurement": "remaining activity", "value": "87%"}
